{
  "source": "paper PMC9099131",
  "about": "(Clinical and Translational Science, 2022)",
  "key": {"[1]": {"assay": "Single-dose plasma pharmacokinetics of trazpiroben alone and with esomeprazole", "type": "in vivo, human (healthy adults)", "conditions": "for AUC∞, Geometric LSM / Cmax, Geometric LSM: ANOVA", "method_in_brief": "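Healthy adults dosed orally with 25 mg on day 1; after a 4-day washout, the proton pump inhibitor was given at 40 mg once daily on days 8–12, with 25 mg co-dosed 1 h after it on day 11 following a ≥10 h fast. Plasma was sampled predose to 48 h and assayed by validated LC-MS/MS (0.05–50.00 ng/ml), with BLQ values set to zero. Noncompartmental parameters were derived, and ln AUC∞/Cmax were analysed by ANOVA (treatment fixed, participant random).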"}, "[2]": {"conditions": "ref data on file, cited from earlier work"}, "[3]": {"conditions": "trazpiroben 25 mg alone, N = 12"}, "[4]": {"conditions": "trazpiroben 25 mg and esomeprazole 40 mg, N = 12"}, "[5]": {"conditions": "plasma, single oral dose trazpiroben 25 mg alone, N = 12"}, "[6]": {"conditions": "single dose alone or in the presence of esomeprazole"}, "[7]": {"conditions": "single oral dose trazpiroben 25 mg alone, N = 12"}, "[8]": {"conditions": "single oral dose trazpiroben 25 mg with esomeprazole 40 mg once daily, N = 12"}, "[9]": {"conditions": "trazpiroben 25 mg with esomeprazole 40 mg vs alone"}, "[10]": {"conditions": "single oral dose of trazpiroben 25 mg alone on day 1"}},
  "data": [
    {"smiles": "O=C(O)c1cccc(CN2CN(C3CCCCC3)C3(CCN(CCCC(=O)c4ccccc4)CC3)C2=O)c1", "note": "[Trazpiroben]", "values": [
      {"measurement": "AUC∞, Geometric LSM", "setting": "[1]; [3]", "value": 44.03, "unit": "ng·h/mL"},
      {"measurement": "Cmax, Geometric LSM", "setting": "[1]; [3]", "value": 19.76, "unit": "ng/mL"},
      {"measurement": "AUC∞, Geometric LSM", "setting": "[1]; [4]", "value": 38.85, "unit": "ng·h/mL"},
      {"measurement": "Cmax, Geometric LSM", "setting": "[1]; [4]", "value": 17.24, "unit": "ng/mL"},
      {"measurement": "AUC∞, Geo. mean (CV%)", "setting": "[1]; [5]", "value": "44.03 (27.50) ng h/ml"},
      {"measurement": "Cmax, Geo. mean (CV%)", "setting": "[1]; [5]", "value": "19.76 (36.50) ng/ml"},
      {"measurement": "Tmax, Median (min, max)", "setting": "[1]; [5]", "value": "1.00 (0.50, 1.53) h"},
      {"measurement": "t1/2, Mean (±SD)", "setting": "[1]; [5]", "value": "6.21 ± 3.96", "unit": "h"},
      {"measurement": "approximate half-life of biphasic decline", "setting": "[1]; [6]", "value": "6 to 7", "unit": "h"},
      {"measurement": "time postdose at which mean plasma concentration peaked", "setting": "[1]; [6]", "value": "around 1 h"},
      {"measurement": "CL/F, Geo. mean (CV%)", "setting": "[1]; [7]", "value": "567.90 (27.50) L/h"},
      {"measurement": "Vz/F, Geo. mean (CV%)", "setting": "[1]; [7]", "value": "4137.00 (77.80) L"},
      {"measurement": "CL/F, Geo. mean (CV%)", "setting": "[1]; [8]", "value": "643.50 (31.10) L/h"},
      {"measurement": "Vz/F, Geo. mean (CV%)", "setting": "[1]; [8]", "value": "4716.00 (102.00) L"},
      {"measurement": "GMR for plasma AUC∞ lower following co-administration versus trazpiroben alone", "setting": "[1]; [9]", "value": 11.8, "unit": "%"},
      {"measurement": "GMR for plasma Cmax lower following co-administration versus trazpiroben alone", "setting": "[1]; [9]", "value": 12.8, "unit": "%"},
      {"measurement": "vital sign and ECG parameters", "setting": "following both treatments", "value": "no clinically meaningful changes"},
      {"measurement": "tolerability", "setting": "healthy adults, administration alone and alongside esomeprazole", "value": "well‐tolerated"},
      {"measurement": "CNS or cardiovascular safety concerns", "setting": "single agent or co-administered with esomeprazole", "value": "no CNS or cardiovascular safety concerns were observed"},
      {"measurement": "Number of participants with treatment‐emergent AEs", "setting": "[10]", "value": "2 (17) n (%)"},
      {"measurement": "Participants reporting AEs: Folliculitis", "setting": "[10]", "value": "0 (0) n (%)"},
      {"measurement": "Participants reporting AEs: General disorders and administration site conditions", "setting": "[10]", "value": "0 (0) n (%)"},
      {"measurement": "Participants reporting AEs: Headache", "setting": "[10]", "value": "1 (8) n (%)"},
      {"measurement": "Participants reporting AEs: Infections and infestations", "setting": "[10]", "value": "0 (0) n (%)"},
      {"measurement": "Participants reporting AEs: Influenza‐like illness", "setting": "[10]", "value": "0 (0) n (%)"},
      {"measurement": "Participants reporting AEs: Menstruation delayed", "setting": "[10]", "value": "0 (0) n (%)"},
      {"measurement": "Participants reporting AEs: Nervous system disorders", "setting": "[10]", "value": "1 (8) n (%)"},
      {"measurement": "Participants reporting AEs: Oropharyngeal pain", "setting": "[10]", "value": "0 (0) n (%)"},
      {"measurement": "Participants reporting AEs: Reproductive system and breast disorders", "setting": "[10]", "value": "0 (0) n (%)"},
      {"measurement": "Participants reporting AEs: Respiratory, thoracic, and mediastinal disorders", "setting": "[10]", "value": "1 (8) n (%)"},
      {"measurement": "Participants reporting AEs: Throat irritation", "setting": "[10]", "value": "1 (8) n (%)"},
      {"measurement": "Participants reporting AEs: Vessel puncture site pain", "setting": "[10]", "value": "0 (0) n (%)"},
      {"measurement": "Participants reporting AEs: Vessel puncture site reaction", "setting": "[10]", "value": "0 (0) n (%)"},
      {"measurement": "deaths, serious AEs, discontinuations due to AEs", "setting": "whole study, 12 participants", "value": "No deaths, serious AEs, or discontinuations due to AEs were reported"},
      {"measurement": "mean solubility", "setting": "[2]; pH 1.15", "value": 1210, "unit": "µg/mL"},
      {"measurement": "solubility", "setting": "[2]; pH 6.97", "value": 50, "unit": "µg/mL"}
    ]}
  ]
}
